Compound activity as filed in PubChem BioAssay.
PHOSPHO1 block: blocks human PHOSPHO1 phosphatase activity. Q8TCT1. recombinant PHOSPHO1, absorbance phosphatase assay. inhibition, % at 13.3 µM. 1.1% of 290,000 active. AID 1565; in the data active = inhibition above about 60%
HSF1 inh: HSF1 inhibition; NIH3T3-HGL HSE-luciferase, MG132-induced, luminescence 8 h; stronger effect = lower value; 0.77% of 300,000 active; activity change, negative = inhibition, % at 7.5 µM (by protocol);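 active = more than half of replicate wells show activity change below -50%, luminescence cut by over half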;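 also: luciferase reports HSF-1 transcriptional activity via heat shock element; 0% = median of DMSO wells and -100% = zero luminescence signal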
ALR inh: inhibitors of human sulfhydryl oxidase ALR; inhibition, % (concentration not given with the values); P55789; AID 485317; purified ALR, DTT oxidation, H2O2 HRP-luminol luminescence; 3.8% of 290,000 active;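 active = mean replicate inhibition above about 79%, with every replicate also reaching it, limit read from the data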
Target sequence (P55789 whole entry, looked up): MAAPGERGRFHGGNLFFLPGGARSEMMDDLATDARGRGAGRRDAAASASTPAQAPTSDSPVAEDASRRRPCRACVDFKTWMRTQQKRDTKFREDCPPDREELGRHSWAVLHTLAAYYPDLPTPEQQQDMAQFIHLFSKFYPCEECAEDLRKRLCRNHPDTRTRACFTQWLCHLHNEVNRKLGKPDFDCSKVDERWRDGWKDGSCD
AI-2 QS mod: Vibrio harveyi AI-2 quorum sensing modulation | Vibrio harveyi JMH597 AI-2 luminescence/OD600 ratio, 9 h; stronger effect = lower value; strain lacks LuxN and CqsS sensors; 0 = neutral-control median | 0.4% of 300,000 active | activity change, % at 7.5 µM | AID 2094; in the data active = activity change below about -75%, passing the limit was not always enough;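 also: luminescence divided by OD600 gain over 9 h not by final OD600 alone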
HSF1 activator: increases HSF-1 driven luciferase reporter signal; activation, % at 9 µM; AID 504408; 1.7% of 300,000 active; NIH3T3-HGL HSF-1 luciferase reporter, MG132, 8 h; 100% = twice DMSO control signal;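 active = mean replicate activation of at least 50% with a set share of replicates each reaching 50%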;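 also: 0% = median of the neutral control wells and 100% = twice that signal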
core dimer inh: blocks dimerization of HCV core protein | AID 1899 | 0.33% of 300,000 active | inhibition, % at 5 µM | TR-FRET GST/Flag-core106 dimerization, 1536-well;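 active = inhibition above the mean of all tested compounds plus 3 SD, set per screening campaign, cut at about 45% in these data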
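assay system = GST-tagged and Flag-tagged HCV core protein residues 1-106 | controls = unlabelled core106 and no-GST-core106 wells | incubation = compound-protein-antibody incubation 4 h at 22.5 °C | probe or stimulus = Eu donor and XL665 acceptor anti-tag antibodies | read-out = % inhibition based on acceptor/donor emission ratio | signal = TR-FRET 671 and 617 nm emission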
* marks the source's active call; other numbers are inactive results; . = not tested or not shown. Compounds with a hit are over-represented: about 6.8% of the library has one in this group of screens.

SMILES	PHOSPHO1 block	HSF1 inh	ALR inh	AI-2 QS mod	HSF1 activator	core dimer inh
CC1C(C#N)=C(SCC(N)=O)NC2=C1C(=O)CC(C)(C)C2 (stereo unspecified)	-15	3	46	13	-1	-3
Cc1ccc(C)c(NC(=O)CS(=O)(=O)c2cn(C)c3ccccc23)c1	-1	29	-11	14	54*	0
Cc1c(OCc2nn[nH]n2)ccc2c3c(c(=O)oc12)CCC(C)C3 (stereo unspecified)	7	-6	98*	35	-4	3
Cc1cc(NC(=O)CSc2nc3c(cc2C#N)CCC3)no1	36	55	.	7	84*	6
Oc1ccc(Cl)cc1Cc1cc(Cl)ccc1O	-1	45	70	-112*	47	4
O=C(NCc1ccco1)/C(=C\c1cccs1)NC(=O)c1ccco1	-22	-12	-4	10	-29	-8
CCOc1ccc(C2NC(=O)c3sc(=S)n(-c4ccccc4)c3N2)cc1 (stereo unspecified)	2	11	81*	3	6	-5
COc1cc(/C=N/NC(=O)c2ccc(CSc3nc4ccccc4[nH]3)cc2)ccc1O	38	4	99*	18	13	1
CCCCN(C(=O)c1cccc(N2C(=O)c3ccccc3C2=O)c1)c1c(N)n(CC(C)C)c(=O)[nH]c1=O	.	.	-1	.	.	.
CCN(CC)CCNc1nc2ccccc2n1C	-8	15	-8	41	57*	-5
N/C(=N\OS(=O)(=O)c1ccc(Cl)cc1)c1ccccn1	21	.	.	.	.	.
CC(=O)N1c2ccc(S(=O)(=O)N(C)CC(=O)Nc3cccc(C)c3)cc2CC1C (stereo unspecified)	1	0	1	-2	17	-14
Cc1ccc(Nc2ncnc3c2oc2ccccc23)cc1	9	36	-3	19	47	6
CCOC(=O)C1=C(CSc2nc3c(cc2C#N)CN(C)CC3)OC(N)=C(C#N)C1c1ccccc1 (stereo unspecified)	98*	8	.	22	5	52*
COc1cccc(C2NC(CCSC)(C(=O)O)C3C(=O)N(C(C)C)C(=O)C23)c1O (stereo unspecified)	11	11	98*	21	8	0
Cc1cc(NC(=O)CCC(=O)N(c2ccccc2)C(C(=O)NC2CCCC2)c2ccccc2C)no1 (stereo unspecified)	36	1	.	26	2	19
c1ccc2c(-c3csc(-c4ccncc4)n3)c[nH]c2c1	-12	1	99*	7	-10	-3
COc1ccc(NC(=O)CSc2nccn2C)cc1S(N)(=O)=O	3	-19	99*	-27	-30	-2
NCC1CC2c3ccccc3C1c1ccccc12 (stereo unspecified)	33	-5	-2	14	-5	7
CCOC(=O)C1CCCN(c2c(NCCc3ccc(Cl)cc3)c(=O)c2=O)C1 (stereo unspecified)	28	-6	-3	15	-23	-1
Cc1nnc(SCC(=O)c2ccc(S(=O)(=O)N3CCOCC3)cc2)n1-c1ccccc1	40	3	94*	23	6	1
Cc1ccc(NC(=O)c2cc(N3C(=O)C=CC3=O)ccc2Cl)cc1C	-41	44	0	60	60*	25
CCCCc1ccc(NC(=O)CSC2=C(C#N)C(c3ccco3)C3=C(CCCC3=O)N2)cc1 (stereo unspecified)	-29	10	98*	11	20	45
COCCCNC(=O)Cn1cnc2sc(C)c(S(=O)(=O)N3CCN(c4ccccc4OC)CC3)c2c1=O	2	-72*	-7	20	-78	1
Cc1cnc(NC(=O)C2CC(=O)N(c3ccc4c(c3)OCCO4)C2)s1 (stereo unspecified)	.	.	-3	.	.	.
SMILES	PHOSPHO1 block	HSF1 inh	ALR inh	AI-2 QS mod	HSF1 activator	core dimer inh
O=C(Nc1ccc2nsnc2c1)N1CCCCC1	4	-2	-43	9	0	-3
C=Cn1cc[n+](CC(=O)c2ccc(Br)cc2)c1	39	-4	16	7	4	2
CN(NC1OC(=O)c2ccccc21)c1ncc(Cl)cc1C(F)(F)F (stereo unspecified)	-1	37	7	26	66*	-4
COc1cccc(-n2ccnc2SCC(=O)Nc2ccccc2)c1	60	3	41	1	3	-7
Cc1ccn(CC(=O)N2CCCC(Nc3ccc(F)c(F)c3)C2)n1 (stereo unspecified)	28	0	4	24	-20	-8
CCOc1cc(/C=N/NC(=O)CSc2cccc3cccnc23)ccc1O	53	1	99*	16	-8	0
